From ChEMBL document CHEMBL2203243, “Synthesis and biological evaluation of novel benzimidazole derivatives and their binding behavior with bovine serum albumin” (Eur J Med Chem, 2012)
Values after ≈ are worked out from the molar mass of the structure shown.

Columns and labels:
Pseudomonas aeruginosa = test: Antimicrobial activity against Pseudomonas aeruginosa by microbroth dilution method; type: functional
Outline: (§1)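 Two-fold serial broth microdilution in 96-well microtest plates, run against four Gram-positive strains, five Gram-negative strains and two fungi.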

Bacillus = test: Antimicrobial activity against Bacillus proteus by microbroth dilution method; type: functional; outline: as §1
Bacillus subtilis = test: Antimicrobial activity against Bacillus subtilis by microbroth dilution method; type: functional; outline: as §1
[1] = Antimicrobial activity against Eberthella typhosa by microbroth dilution method; type: functional; outline: as §1
Candida = test: Antimicrobial activity against Candida mycoderma by microbroth dilution method; type: functional; outline: as §1
Micrococcus luteus = test: Antimicrobial activity against Micrococcus luteus ATCC 4698 by microbroth dilution method; type: functional; outline: as §1
Staphylococcus aureus [2] = test: Antimicrobial activity against methicillin-resistant Staphylococcus aureus N315 by microbroth dilution method; type: functional
Staphylococcus aureus [3] = test: Antimicrobial activity against Staphylococcus aureus ATCC 25923 by microbroth dilution method; type: functional; outline: as §1
Escherichia coli = test: Antimicrobial activity against Escherichia coli DH52 by microbroth dilution method; type: functional; outline: as §1
[4] = Lipophilicity, log P of the compound by UV-Vis spectrophotometric method based saturation shake flask assay; type: physicochemical; conditions: octanol/water
Outline: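 Log P measured by the traditional saturation shake-flask partition, with compound quantified by UV-vis spectrophotometry.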

Candida albicans = test: Antimicrobial activity against Candida albicans by microbroth dilution method; type: functional; outline: as §1
Shigella dysenteriae = test: Antimicrobial activity against Shigella dysenteriae by microbroth dilution method; type: functional

Compound	MIC (Pseudomonas aeruginosa)	MIC (Bacillus)	MIC (Bacillus subtilis)	MIC [1]	MIC (Candida)	MIC (Micrococcus luteus)	MIC (Staphylococcus aureus [2])	MIC (Staphylococcus aureus [3])	MIC (Escherichia coli)	logP ([4]; read-out: logP)	MIC (Candida albicans)	MIC (Shigella dysenteriae)	logP [4]
ClCc1nc2ccccc2[nH]1	> 512 µg/mL	> 512 µg/mL	> 512 µg/mL	512 µg/mL (≈ 3070 µM)	> 512 µg/mL	512 µg/mL (≈ 3070 µM)	> 512 µg/mL	> 512 µg/mL	256 µg/mL (≈ 1540 µM)	1.44	512 µg/mL (≈ 3070 µM)	512 µg/mL (≈ 3070 µM)	
CCCCCCCCCCCCn1c(CNNC(=O)c2sc(C(=O)NNCc3nc4ccccc4n3CCCCCCCCCCCC)c(C)c2C)nc2ccccc21	128 µg/mL (≈ 155 µM)	> 512 µg/mL	512 µg/mL (≈ 620 µM)	256 µg/mL (≈ 310 µM)	64 µg/mL (≈ 77.6 µM)	> 512 µg/mL	8 µg/mL (≈ 9.69 µM)	128 µg/mL (≈ 155 µM)	128 µg/mL (≈ 155 µM)		256 µg/mL (≈ 310 µM)	16 µg/mL (≈ 19.4 µM)	ND(Insoluble)
CCCCCCCCCCCCCCCCCCn1c(CNNC(=O)c2sc(C(=O)NNCc3nc4ccccc4n3CCCCCCCCCCCCCCCCCC)c(C)c2C)nc2ccccc21	512 µg/mL (≈ 515 µM)	> 512 µg/mL	> 512 µg/mL	64 µg/mL (≈ 64.4 µM)	256 µg/mL (≈ 258 µM)	> 512 µg/mL	512 µg/mL (≈ 515 µM)	256 µg/mL (≈ 258 µM)	512 µg/mL (≈ 515 µM)		> 512 µg/mL	512 µg/mL (≈ 515 µM)	ND(Insoluble)
Cc1c(C(=O)NNCc2nc3ccccc3n2Cc2ccc(Cl)c(Cl)c2)sc(C(=O)NNCc2nc3ccccc3n2Cc2ccc(Cl)c(Cl)c2)c1C	> 512 µg/mL	> 512 µg/mL	512 µg/mL (≈ 635 µM)	> 512 µg/mL	> 512 µg/mL	> 512 µg/mL	> 512 µg/mL	32 µg/mL (≈ 39.7 µM)	512 µg/mL (≈ 635 µM)	7.16	> 512 µg/mL	> 512 µg/mL	
Cc1c(C(=O)NNCc2nc3ccccc3n2Cc2ccc(F)cc2F)sc(C(=O)NNCc2nc3ccccc3n2Cc2ccc(F)cc2F)c1C	128 µg/mL (≈ 173 µM)	128 µg/mL (≈ 173 µM)	256 µg/mL (≈ 346 µM)	128 µg/mL (≈ 173 µM)	256 µg/mL (≈ 346 µM)	256 µg/mL (≈ 346 µM)	128 µg/mL (≈ 173 µM)	64 µg/mL (≈ 86.4 µM)	128 µg/mL (≈ 173 µM)	4.96	64 µg/mL (≈ 86.4 µM)	256 µg/mL (≈ 346 µM)	
Cc1c(C(=O)NNCc2nc3ccccc3n2Cc2ccc(F)cc2)sc(C(=O)NNCc2nc3ccccc3n2Cc2ccc(F)cc2)c1C	128 µg/mL (≈ 182 µM)	128 µg/mL (≈ 182 µM)	32 µg/mL (≈ 45.4 µM)	128 µg/mL (≈ 182 µM)	32 µg/mL (≈ 45.4 µM)	128 µg/mL (≈ 182 µM)	128 µg/mL (≈ 182 µM)	128 µg/mL (≈ 182 µM)	32 µg/mL (≈ 45.4 µM)	5.25	64 µg/mL (≈ 90.8 µM)	128 µg/mL (≈ 182 µM)	
Cc1c(C(=O)NNCc2nc3ccccc3n2Cc2ccc(Cl)cc2)sc(C(=O)NNCc2nc3ccccc3n2Cc2ccc(Cl)cc2)c1C	32 µg/mL (≈ 43.4 µM)	32 µg/mL (≈ 43.4 µM)	32 µg/mL (≈ 43.4 µM)	16 µg/mL (≈ 21.7 µM)	32 µg/mL (≈ 43.4 µM)	16 µg/mL (≈ 21.7 µM)	32 µg/mL (≈ 43.4 µM)	32 µg/mL (≈ 43.4 µM)	8 µg/mL (≈ 10.8 µM)	6.19	16 µg/mL (≈ 21.7 µM)	32 µg/mL (≈ 43.4 µM)	
Cc1c(C(=O)NNCc2nc3ccccc3n2Cc2cccc(Cl)c2)sc(C(=O)NNCc2nc3ccccc3n2Cc2cccc(Cl)c2)c1C	128 µg/mL (≈ 174 µM)	128 µg/mL (≈ 174 µM)	128 µg/mL (≈ 174 µM)	256 µg/mL (≈ 347 µM)	64 µg/mL (≈ 86.8 µM)	32 µg/mL (≈ 43.4 µM)	16 µg/mL (≈ 21.7 µM)	128 µg/mL (≈ 174 µM)	32 µg/mL (≈ 43.4 µM)	6.34	128 µg/mL (≈ 174 µM)	128 µg/mL (≈ 174 µM)	
Cc1c(C(=O)NNCc2nc3ccccc3n2Cc2ccccc2Cl)sc(C(=O)NNCc2nc3ccccc3n2Cc2ccccc2Cl)c1C	64 µg/mL (≈ 86.8 µM)	16 µg/mL (≈ 21.7 µM)	32 µg/mL (≈ 43.4 µM)	128 µg/mL (≈ 174 µM)	128 µg/mL (≈ 174 µM)	16 µg/mL (≈ 21.7 µM)	16 µg/mL (≈ 21.7 µM)	32 µg/mL (≈ 43.4 µM)	32 µg/mL (≈ 43.4 µM)	6.25	32 µg/mL (≈ 43.4 µM)	32 µg/mL (≈ 43.4 µM)	
CCCn1c(CNNC(=O)c2sc(C(=O)NNCc3nc4ccccc4n3CCC)c(C)c2C)nc2ccccc21.Cl	32 µg/mL	16 µg/mL	256 µg/mL	4 µg/mL	128 µg/mL	256 µg/mL	32 µg/mL	256 µg/mL	256 µg/mL		32 µg/mL	128 µg/mL	
CCCCCCCCCCn1c(CNNC(=O)c2sc(C(=O)NNCc3nc4ccccc4n3CCCCCCCCCC)c(C)c2C)nc2ccccc21.Cl	16 µg/mL	2 µg/mL	2 µg/mL	4 µg/mL	4 µg/mL	8 µg/mL	2 µg/mL	2 µg/mL	4 µg/mL		8 µg/mL	8 µg/mL	
